Screens (PubChem BioAssay)
The list is not random: actives were taken first. Their share in the collection is about 4.3%.
MC4R antag cAMP: MC4R antagonists of cAMP signaling, primary screen, cell-based, TR-FRET, antagonist arm of biased-ligand search; MC4R-expressing cells, MTII-stimulated cAMP, LANCE TR-FRET; inhibition, % at 6.5 µM; 360,000 tested, 0.48% active; AID 540295, 2011;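 active = inhibition above its plate's cutoff, the mean of tested wells on that plate plus 3 SD, cut at about 29% in these data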;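 also: 0% = Melanotan II alone and 100% = Melanotan II plus saturating MCL0020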
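Test system: U2OS cells stably expressing human melanocortin 4 receptor (MC4R); also added: Melanotan II challenge; compound: 6.5 µM single dose; timing: 30-min compound preincubation, 1-h Melanotan II challenge, 1-h detection, room temperature; signal: Eu-cAMP/anti-cAMP TR-FRET, emission 671 nm; repeats: one well per compound, no replicates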
HTR2A ag: mouse Htr2a agonists via beta-arrestin recruitment, primary screen, cell-based, luminescence | 5-hydroxytryptamine receptor 2A (Mus musculus), P35363 | CHO-K1 mHTR2A beta-arrestin complementation; percent of 30 µM serotonin response | activation, % at 7.6 µM | 360,000 tested, 0.66% active;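 active = activation above a run cutoff, the mean activation of all tested compounds plus 3 SD, cut at about 14% in these data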;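 also: 0% = plate median of compound wells and 100% = 30 µM serotonin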
Target sequence (P35363 whole entry, looked up): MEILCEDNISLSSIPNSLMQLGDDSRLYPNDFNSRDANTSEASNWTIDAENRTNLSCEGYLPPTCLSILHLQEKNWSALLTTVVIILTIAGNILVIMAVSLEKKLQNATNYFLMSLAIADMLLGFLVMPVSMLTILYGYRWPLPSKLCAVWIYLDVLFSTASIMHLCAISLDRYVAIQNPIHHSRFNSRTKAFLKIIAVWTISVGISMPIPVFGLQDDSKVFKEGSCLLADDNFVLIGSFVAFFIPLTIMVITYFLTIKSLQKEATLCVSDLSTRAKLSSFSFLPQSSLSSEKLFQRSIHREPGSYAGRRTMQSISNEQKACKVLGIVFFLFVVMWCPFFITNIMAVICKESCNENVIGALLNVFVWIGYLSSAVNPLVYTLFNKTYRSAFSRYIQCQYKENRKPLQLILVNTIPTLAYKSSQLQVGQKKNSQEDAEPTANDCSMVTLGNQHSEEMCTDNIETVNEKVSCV
TAAR1 ag: human TAAR1 agonists, primary screen, Fluo-8 calcium fluorescence, CHO RD-HGA16 cells | Trace amine-associated receptor 1 (Homo sapiens), Q96RJ0 | vehicle wells 0%, saturating PEA agonist 100% | activation, % at 3 µM | 360,000 tested, 0.99% active;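 active = activation above the mean activation of all test compounds in the run plus 3 SD, cut at about 38% in these data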
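Test system: RD-HGA16 (CHO) cells co-expressing Gα16 and hTAAR1 / Benchmarks: DMSO vehicle as 0%, PEA at EC100 as 100% / Repeats: no replicates (n 1) / Measure: % activation from peak over basal fluorescence ratio, DMSO-to-PEA scaled / Timing: 17-24 h plating, Fluo-8 75 min 37 °C, 30 min RT / Technique: kinetic Fluo-8 calcium fluorescence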
TAAR1 antagonist: human TAAR1 antagonists, primary screen, Fluo-8 calcium fluorescence, CHO RD-HGA16 cells. inhibition, % at 3 µM. 360,000 tested, 1.5% active. AID 624466, 2012. antagonist. Trace amine-associated receptor 1 (Homo sapiens), Q96RJ0;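 active = inhibition above a per-plate cutoff, the mean inhibition of test compounds on that plate plus 3 SD, cut at about 49% in these data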;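 also: 0% = DMSO plus EC80 beta-PEA response and 100% = DMSO alone without agonist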
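test system = CHO RD-HGA16 cells bearing hTAAR1 | replication = singlicate | controls = DMSO-only wells and EC80 β-PEA-stimulated wells | reagent = EC80 β-phenethylamine stimulus | read-out basis = percent inhibition of PEA-evoked calcium signal, max/basal emission ratio | schedule = seeding 17-24 h prior, 75-min 37 °C, 30-min RT dye loading | signal = kinetic Fluo-8 calcium fluorescence measurement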
Beta2AR agonist: beta2AR agonists driving receptor internalization, primary screen, cell-based, FAP fluorogen, flow cytometry. Am2.2-beta2AR cells. response, % (concentration not given with the values). 340,000 tested, 0.43% active. AID 504454, 2011;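 active = response above a set limit, near 3 SD of response in nonfluorescent compounds, cut at about 42% in these data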
MC4R barr agon: MC4R agonists recruiting beta-arrestin, primary screen, cell-based, luminescence, agonist arm of biased-ligand search. U2OS MC4R beta-arrestin complementation; percent of melanotan II response, DMSO zero. activation, % at 8.9 µM. 360,000 tested, 0.98% active;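 active = activation above a per-plate cutoff, the mean activation of sample wells on that plate plus 3 SD, cut at about 8% in these data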
B2AR ag CP1: beta2AR agonists via receptor internalization, confirmation, cell-based, FAP fluorogen, flow cytometry, single point, cherry pick 1. 1,100 tested, 25% active. shares compounds with Beta2AR agonist. percent response (surface receptor), % at 10 µM. Am2.2-beta2AR cells, FAP surface receptor; stronger effect = lower value. AID 540358, 2011;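 active = surface receptor percent response at or below 58%, roughly 3 SD from nonfluorescent compounds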
FAP fluor counter: counter-screen for beta-2AR agonists: fluorescence in Am2.2 cells; 1,100 tested, under 10 active; AID 588765; FAP fluorogen flow cytometry, fluorescence counterscreen; stronger effect = lower value; shares compounds with Beta2AR agonist; calls only at 10 µM;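 active = percent response below a set limit in fluorescence channel 1 and below 50% in channel 8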
* marks the source's active call; other numbers are inactive results; i = inactive; nt = no result shown; ! = a repeat was not active.

SMILES | MC4R antag cAMP | HTR2A ag | TAAR1 ag | TAAR1 antagonist | Beta2AR agonist | MC4R barr agon | B2AR ag CP1 | FAP fluor counter
CC(C)=CCc1cc(-c2oc3cc(O)cc(O)c3c(=O)c2O)ccc1O | -5 | 0 | 0 | 6 | -8 | 4 | nt | nt
COc1ccccc1/C=C/C(=O)OCC(=O)NC1CCCCCCC1 | 7 | -5 | -1 | 3 | 4 | -1 | nt | nt
CC(=O)c1oc2ccccc2c1NC(=O)CCCN1C(=O)c2ccccc2C1=O | 10 | 4 | 1 | 6 | 68* | 0 | 101 | i
CCc1ccc(CN2CCC(Oc3ccc(C(=O)N4CCCCC4)cc3)CC2)cc1 | 10 | -4 | 0 | -23 | 67* | -1 | 40* | i
COc1cccc(CN2CCC2(C)C(=O)Nc2cccc(Oc3ccccc3)c2)c1F (configuration not stated) | -2 | 0 | 3 | 17 | nt | -2 | nt | nt
NS(=O)(=O)c1ccc(NC(=O)/C(=C/c2ccncc2)NC(=O)c2ccccc2)cc1 | 21 | 6 | 2 | -21 | 3 | 0 | nt | nt
COc1ccccc1C(=O)Nc1ccc(S(=O)(=O)N2CCCCC2c2cccnc2)cc1 (configuration not stated) | 8 | -3 | 5 | 16 | -16 | -2 | 133 | i
Cn1c(-c2ccsc2)c(-c2cccs2)c2cc(Br)ccc21 | 2 | -3 | 9 | 6 | 2 | 0 | nt | nt
CCCCC(=O)Nc1ccc(C(=O)N2CCCC(C(=O)OCC)C2)cc1 (configuration not stated) | 3 | 5 | 4 | -9 | 61* | -2 | 41* | i
COc1ccc(CCNC(=O)CSc2nc3sc(C(=O)O)c(C)c3c(=O)[nH]2)cc1OC | -1 | 2 | 0 | -10 | 3 | -4 | nt | nt
Cn1ccsc1=NC(=O)c1cc(S(=O)(=O)N2CCOCC2)ccc1F | 0 | -1 | 4 | -9 | 0 | 0 | nt | nt
COc1ccccc1N1CCN(C(=O)CN(C)S(=O)(=O)c2ccc(C)cc2)CC1 | 2 | -1 | 0 | -7 | nt | -2 | 47* | i
COCCCNC(=O)c1cc(-c2cccnc2)nc2ccccc12 | 1 | 3 | 2 | 10 | 6 | -1 | nt | nt
CCc1ccc(CN2CCC(Oc3ccc(C(=O)N4CCCC4)cc3)CC2)cc1 | 0 | -5 | 0 | -22 | 82* | -3 | 9.0* | i
COc1cc(OC)nc(NC(=O)CSc2nnc(-c3ccccc3)n2C2CCCCC2)n1 | 9 | 11 | -2 | -12 | 97* | 0 | 19* | i
COc1ccc(S(=O)(=O)N(Cc2ccco2)Cc2cc3ccccc3[nH]c2=O)cc1 | 9 | -3 | 9 | 40 | -9 | -4 | 161 | i
CC(=O)Oc1c(Br)cc(N(C(C)=O)S(=O)(=O)c2ccccc2)c2ccccc12 | -4 | 11 | 1 | 9 | 60* | 1 | 107 | i
COc1ccc(/C=N/NC(=O)c2ccccc2NC(=O)c2ccco2)c(OC)c1 | 3 | 1 | 6 | 42 | 12 | 0 | nt | nt
CN(C)CC/C=C1\c2ccccc2Sc2ccc(Cl)cc21 | -5 | 1 | 11 | 36 | 53* | 0 | 97 | i
CCn1nc(NS(=O)(=O)c2ccc([N+](=O)[O-])cc2)c2cc3ccccc3nc21 | 20 | 0 | 1 | 1 | 64* | 0 | 118 | i
O=C(CS(=O)(=O)c1ccccc1)c1ccc2c(c1)OCCO2 | 8 | 1 | 3 | -4 | 3 | -1 | nt | nt
N#Cc1c(NC(=O)CSc2ncccn2)oc(-c2ccccc2)c1-c1ccccc1 | 4 | -1 | 5 | 12 | 49* | -1 | 117 | i
CCCNS(=O)(=O)c1ccc(OCC(=O)NCC2CCCO2)cc1 (configuration not stated) | 1 | 7 | 1 | 6 | -3 | -2 | nt | nt
CCn1nc(NS(=O)(=O)c2ccccc2)c2cc3cccc(C)c3nc21 | 3 | -4 | 4 | -9 | 5 | -1 | nt | i
COc1ccc(C(=O)NCC(c2ccco2)N2CCc3ccccc32)cc1 (configuration not stated) | -21 | 3 | -2 | -24 | 54* | -5 | 91 | i
SMILES | MC4R antag cAMP | HTR2A ag | TAAR1 ag | TAAR1 antagonist | Beta2AR agonist | MC4R barr agon | B2AR ag CP1 | FAP fluor counter
COc1ccc(-n2nc3c(N4CCC(C(=O)NCc5ccco5)CC4)nnc(C)c3c2C)cc1 | 6 | -3 | nt | nt | 7 | -1 | 98 | i
CS(=O)(=O)c1ccc(NC(=O)CCN2C(=O)C3CC=CCC3C2=O)cc1 (configuration not stated) | 4 | 4 | 0 | -12 | 6 | -2 | nt | nt
Cc1cnc(NC(=O)Nc2ccccc2)c(C)n1 | 16 | 0 | 2 | -3 | 6 | 1 | nt | nt
Cc1ccc(CS(=O)(=O)c2nc3c(c(N(C)C)n2)CCCC3)cc1 | 5 | -1 | 5 | 5 | 73* | -2 | 27* | i
C=C(C)c1cccc(C(C)(C)NC(=O)N2CCN(C)CC2)c1 | 2 | -3 | 5 | 3 | -12 | -2 | nt | nt
CN(C)c1ccc(C=c2c3ccccc3n3c2c2ccccc2[n+]3C)cc1 | 4 | -4 | 9 | 28 | 50* | 14* | 91 | i
O=c1[nH]c2ccccc2cc1CN(Cc1ccco1)S(=O)(=O)c1ccccc1 | 0 | 1 | 12 | 47 | -22 | 1 | 160 | i
Cc1ccc(SCC(=O)NC(=O)NCCC(C)C)c(C)c1 | 10 | 3 | -3 | -10 | 0 | 3 | nt | nt
OC[C@@H]1CN(Cc2cccc(C(F)(F)F)c2)C[C@H](n2cnc3c(NC4CC4)ncnc32)O1 | -3 | -2 | 1 | -12 | nt | 0 | nt | nt
CNC(=S)N/N=C1\C(=O)c2cccc3cccc1c23 | 17 | 10 | 1 | 19 | 0 | 2 | 162 | i
CSc1ccc(/C=C/C(=O)c2c(O)cc(C)oc2=O)cc1 | 0 | -3 | -1 | 6 | 8 | 0 | nt | nt
